# In paper PMC6753935 (Journal of Clinical and Translational Science, 2019):
# Tested on: human platelets in platelet-rich plasma (PRP)
# Test: In vitro platelet aggregation in PRP of healthy human volunteers
# Type: cell-based
# Conditions: aspirin 0.83 mM, arachidonic acid 1.5 mM, citrated PRP
# How it was run: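 Healthy donors' venous blood was anticoagulated with citrate (0.38% final), PPACK (0.1 or 0.3 mM final) or heparin (15.8 USP U/ml). PRP was spun at 650 × g for 4 min at room temperature. Aspirin 0.83 mM final for 10 min, then test compound (0.01–3 µM final) for 20 min. Aggregation induced by arachidonic acid 1.5 mM or ADP 5 µM. IC50 from initial-slope inhibition by Hill-equation fit.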
smiles,measurement,value
"CC(=O)Oc1ccccc1C(=O)O [Aspirin, acetyl salicylic acid, reference compound]",Effect on arachidonic-acid-induced platelet aggregation,eliminated
